Screens (PubChem BioAssay)
TRPC4 block: blocks the mouse TRPC4 cation channel | Q9QUQ5 | HEK293 TRPC4beta/mu-opioid, DAMGO-evoked Fluo4 calcium flux; stronger effect = lower value | B-score at 10 µM | 0.39% of 300,000 active;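 active = B-score over 3 SD under the library average, no early fluorescence shift, positive overall ratio signal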
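Assay system: HEK293 cells with stable TRPC4beta plus mu-opioid receptor expression. Dosing: single dose. Measured by: Fluo4 Ca2+ flux fluorescence. Also added: DAMGO in two steps, submaximal then maximal. Read-out: B score from integrated Fluo4 fluorescence ratio.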
TRPC4 agonist: TRPC4 (mouse) channel activation; B-score at 10 µM; Q9QUQ5; AID 2237; HEK293 TRPC4beta/mu-opioid, Fluo4 calcium fluorescence; stronger effect = higher value; 0.49% of 310,000 active;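 active = B-score above 5 SD of library B-scores, and initial fluorescence ratio not above library mean plus 5 SD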;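 note: positive B-score marks a calcium rise read as TRPC4 activation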
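Technique: kinetic Fluo4 calcium fluorescence; Test system: TRPC4beta and mu-opioid receptor HEK293 stable cells; Measure: B-scored integrated calcium fluorescence ratio; Benchmarks: low control buffer alone, high control maximal DAMGO; Schedule: 45 min room-temperature Fluo4 loading, 110 s read.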
TRPC4 PAM: allosteric potentiators of mouse TRPC4 channel; HEK293 TRPC4beta/mu-opioid, DAMGO EC20, Fluo-4 Ca2+ flux; stronger effect = higher value; B-score at 10 µM; 0.42% of 310,000 active; AID 2227;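 active = B-score of calcium response area above 5 SD of library B-scores, with initial fluorescence ratio within 5 SD of library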
TRPC6 inh: mouse TRPC6 channel inhibition | B-score at 10 µM | Q61143 | HEK293-TRPC6, membrane potential dye, ACh-evoked depolarization; stronger effect = lower value | 1.1% of 310,000 active;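 active = B-score under library mean minus 3 SD, initial fluorescence not abnormally high, positive integrated signal ratio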;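 note: B-score derived from integrated fluorescence ratio over the kinetic read; more negative B-score means stronger inhibition of depolarization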
Target sequence (Q61143 whole entry, looked up): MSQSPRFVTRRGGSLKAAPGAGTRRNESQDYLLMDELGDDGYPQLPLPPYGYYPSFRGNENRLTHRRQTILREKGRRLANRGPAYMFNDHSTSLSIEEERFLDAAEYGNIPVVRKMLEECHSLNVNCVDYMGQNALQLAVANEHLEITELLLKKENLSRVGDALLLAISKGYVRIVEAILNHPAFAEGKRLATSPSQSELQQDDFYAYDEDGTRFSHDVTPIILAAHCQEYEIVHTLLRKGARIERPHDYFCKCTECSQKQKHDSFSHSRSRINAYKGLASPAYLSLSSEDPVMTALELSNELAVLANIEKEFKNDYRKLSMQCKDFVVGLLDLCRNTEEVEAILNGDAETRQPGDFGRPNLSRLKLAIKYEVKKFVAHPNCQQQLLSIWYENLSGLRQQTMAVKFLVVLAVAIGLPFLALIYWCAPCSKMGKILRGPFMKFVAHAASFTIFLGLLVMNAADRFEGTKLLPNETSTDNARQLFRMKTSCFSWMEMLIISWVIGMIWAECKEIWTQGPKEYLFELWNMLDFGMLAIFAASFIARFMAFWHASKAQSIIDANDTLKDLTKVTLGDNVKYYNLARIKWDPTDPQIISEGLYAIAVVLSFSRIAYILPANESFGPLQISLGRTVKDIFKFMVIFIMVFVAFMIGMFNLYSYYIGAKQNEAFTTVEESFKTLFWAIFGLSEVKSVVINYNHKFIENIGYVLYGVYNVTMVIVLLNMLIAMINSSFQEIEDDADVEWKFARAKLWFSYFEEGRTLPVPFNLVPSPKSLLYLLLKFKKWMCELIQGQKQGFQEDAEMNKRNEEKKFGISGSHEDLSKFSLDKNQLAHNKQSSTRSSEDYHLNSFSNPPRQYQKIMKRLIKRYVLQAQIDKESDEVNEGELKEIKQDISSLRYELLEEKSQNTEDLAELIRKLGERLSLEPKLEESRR
TRPC6 activator: mouse TRPC6 channel activation. Q61143. HEK293-TRPC6 membrane potential dye fluorescence; stronger effect = higher value. B-score at 10 µM. 0.13% of 310,000 active. AID 2550;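 active = B-score of the integrated fluorescence ratio above library mean plus 3 SD, and starting fluorescence ratio within library mean plus 5 SD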;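 note: higher score means more depolarization so channel activation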
TRPC4 sel inh 2: mouse TRPC4 off-target activity of TRPC6 inhibitors, second screen | HEK293 TRPC4/MOR, membrane potential dye fluorescence; channel activated by saturating DAMGO dose | shares compounds with TRPC6 inh | AID 2776 | inhibition, % at 10 µM | 42% of 920 active;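 active = compounds whose fluorescence signal differed from control wells by over 3 SD, either direction, in both duplicate plates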
TRPC4 spec: selectivity of TRPC6 inhibitors: effect on mouse TRPC4; activity change, negative = inhibition, % at 10 µM; HEK293 TRPC4/mu-opioid, membrane potential fluorescence; shares compounds with TRPC6 inh; 61% of 920 active;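 active = rise or fall in signal beyond 3 SD of buffer-only wells in both replicate plates, either sign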;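 note: integrated kinetic ratio of fluorescence range over baseline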
HEK293 MPD ctr 2-1: parental HEK293 nonspecific activity of TRPC6 inhibitors, second screen | parental HEK293 membrane potential dye fluorescence; maximal acetylcholine challenge after compound addition | shares compounds with TRPC6 inh | 31% of 920 active | signal change vs control, % at 10 µM;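 active = membrane potential signal moving either way by over 3 SD of the maximum-effect control, in both duplicate plates, meaning non-specific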
HEK293 MPD ctr-1: checks TRPC6 inhibitor effects in parental HEK293 cells | membrane potential signal change, % at 10 µM | parental HEK293 membrane potential dye fluorescence | AID 2780 | shares compounds with TRPC6 inh | 60% of 920 active;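 active = membrane potential signal shifting up or down by more than 3 SD of buffer-only wells, on both duplicate plates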
HEK293 MPD ctr-2: checks TRPC6 modulator effects in parental HEK293 cells | shares compounds with TRPC6 inh | membrane potential dye fluorescence | membrane potential signal change, % at 10 µM | 51% of 2,400 active;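 active = membrane potential signal moves up or down beyond 5 SD from buffer-only wells, on both duplicate plates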
HEK293 MPD ctr 2-2: second counter-screen for TRPC6 modulators: effect in parental HEK293 cells; shares compounds with TRPC6 inh; 14% of 2,400 active; membrane potential dye fluorescence; after compound, maximal acetylcholine stimulation; inhibition, % at 10 µM;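 active = membrane potential signal drops by more than 5 SD from the mean control signal, in both duplicate plates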
TRPC4/MOR mod: tests whether TRPC6 modulators also affect mouse TRPC4. shares compounds with TRPC6 inh. HEK293 TRPC4/mu-opioid, membrane potential fluorescence. percent change from control (negative = decrease, positive = increase), % at 10 µM. 69% of 2,400 active;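 active = membrane potential signal moved up or down beyond 5 SD of buffer control wells, in both duplicate plates, actives on both sides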
TRPC4/MOR inh 2: second selectivity test of TRPC6 modulators against mouse TRPC4. shares compounds with TRPC6 inh. HEK293 TRPC4/mu-opioid, membrane potential dye fluorescence; stimulated with maximal-effect DAMGO. inhibition, % at 10 µM. 55% of 2,400 active;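 active = drop in membrane potential signal beyond 5 SD of the control wells in both duplicate plates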;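 note: TRPC4 counter screen for TRPC6 hits run under conditions tuned for TRPC6 not TRPC4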
TRPC6 block conf: mouse TRPC6 inhibitor confirmation; inhibition, % at 10 µM; shares compounds with TRPC6 inh; HEK293-TRPC6, membrane potential dye, ACh-evoked depolarization; 43% of 3,300 active;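 active = fluorescence ratio falls more than 5 SD below the full-stimulation control mean, in both duplicate runs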;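 note: integrated fluorescence ratio of peak minus minimum over baseline after agonist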
TRPC6 act confirm: mouse TRPC6 activator confirmation | shares compounds with TRPC6 inh | HEK293-TRPC6 membrane potential dye fluorescence, FDSS | activation, % at 10 µM | 11% of 2,800 active | AID 488961;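 active = ratio signal rise beyond 5 SD above unstimulated control wells' mean, seen in both duplicate runs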
Large screens that a line does not name were inactive (follow-up assays come after a bar, where shown). Compounds with a hit are over-represented: about 2.3% of the library has one in this group of screens.

COc1ccc(Br)c(C(=O)NNC(=O)c2ccc(NS(=O)(=O)c3cccs3)cc2)c1	none
Cc1cc(C)nc(/N=C(\N)Nc2ccc(F)c([N+](=O)[O-])c2)n1	TRPC6 inh -6.4 | HEK293 MPD ctr-2 -185% | HEK293 MPD ctr 2-2 inactive | TRPC4/MOR mod -25% | TRPC4/MOR inh 2 32% | TRPC6 block conf inactive | TRPC6 act confirm inactive
COC(=O)c1ccc2nc(C)cc(Nc3ccccc3C)c2c1	TRPC6 inh -5.9 | HEK293 MPD ctr-2 -149% | HEK293 MPD ctr 2-2 inactive | TRPC4/MOR mod -25% | TRPC4/MOR inh 2 43% | TRPC6 block conf 58% | TRPC6 act confirm inactive
CCCc1cc(C(=O)Nc2cc(OC)c(Cl)cc2OC)no1	none
CCCc1nc2ccc(N)cc2c(=O)n1Cc1ccccc1Cl	none
COc1ccc(OC)c(/C=N/NC(=S)NCCc2ccccc2)c1	none
CN(C)S(=O)(=O)c1cccc(NC(=O)c2ccc(S(=O)(=O)N3CCCC3)cc2)c1	none
Cc1ccc(-c2nnn(CCOc3cccc(Br)c3)n2)cc1	none
CC(C)Cc1ccc(S(=O)(=O)Nc2ccccn2)cc1	none
COc1ccc(Cn2c(-c3ccc(C)cc3)c[n+]3ccccc23)cc1	TRPC6 inh -6.25 | HEK293 MPD ctr-2 -232.0% | HEK293 MPD ctr 2-2 inactive | TRPC4/MOR mod -30.5% | TRPC4/MOR inh 2 48.5% | TRPC6 block conf 46.0% | TRPC6 act confirm inactive
CCCNC(=O)C12CCC(C)(c3nc4cc(C)c(C)cc4nc31)C2(C)C (stereo not drawn)	none
COCCCn1c(=N)c(C(=O)NC2CCCCC2)cc2c(=O)n3ccccc3nc21	TRPC6 inh -6.1 | HEK293 MPD ctr-2 inactive | HEK293 MPD ctr 2-2 inactive | TRPC4/MOR mod inactive | TRPC4/MOR inh 2 49% | TRPC6 block conf 64% | TRPC6 act confirm inactive
Cc1ccc(CNC(=O)c2cc3cc(Br)ccc3oc2=N)cc1	none
O=C(Nc1ccc(F)cc1)c1ccccc1NS(=O)(=O)N1CCCC1	none
O=C(CC(c1ccccc1)c1ccccc1O)N1CCCCC1 (stereo not drawn)	TRPC6 inh -6.35 | HEK293 MPD ctr-2 inactive | HEK293 MPD ctr 2-2 inactive | TRPC4/MOR mod inactive | TRPC4/MOR inh 2 inactive | TRPC6 block conf inactive
CCN1CCN(c2cc(C)c3cc(NC(=O)c4ccncc4)ccc3n2)CC1	TRPC6 inh -5.48 | HEK293 MPD ctr-2 -100.5% | HEK293 MPD ctr 2-2 inactive | TRPC4/MOR mod inactive | TRPC4/MOR inh 2 inactive | TRPC6 block conf inactive | TRPC6 act confirm inactive
O=C(NC1CC1)c1ccc(NS(=O)(=O)c2ccc(F)cc2)cc1	none
[O-]/[N+](=C/c1cccnc1)c1ccc(Br)cc1	TRPC6 inh -6 | HEK293 MPD ctr-2 inactive | HEK293 MPD ctr 2-2 inactive | TRPC4/MOR mod inactive | TRPC4/MOR inh 2 inactive | TRPC6 block conf inactive | TRPC6 act confirm inactive
Cc1ccsc1/C=N/NC(=O)C(=O)NCC(C)C	none
O=C(CSc1nnc(NC(=O)c2ccco2)s1)Nc1ccccc1Br	none
NS(=O)(=O)c1ccc(NC(=O)C(=O)NCCC(=O)O)cc1	none
Cc1ccc(N2C(=O)CCSC23C(=O)Nc2ccccc23)cc1 (stereo not drawn)	TRPC6 inh -6.7 | TRPC4 sel inh 2 inactive | TRPC4 spec inactive | HEK293 MPD ctr 2-1 inactive | HEK293 MPD ctr-1 inactive | TRPC6 block conf inactive | TRPC6 act confirm inactive
CCCc1ncc(C(O)(c2ccccc2)c2ccc(C)cc2)n1C (stereo not drawn)	none
Cc1noc(NS(=O)(=O)c2ccc(NC(=O)COc3ccc(Cl)cc3Cl)cc2)c1C	TRPC6 inh -5.79 | HEK293 MPD ctr-2 inactive | HEK293 MPD ctr 2-2 inactive | TRPC4/MOR mod inactive | TRPC4/MOR inh 2 inactive | TRPC6 block conf inactive | TRPC6 act confirm inactive
CCOC(=O)c1cnc2ccc(C(=O)OC)cc2c1Nc1ccc(C(=O)O)cc1	TRPC6 inh -5.2 | HEK293 MPD ctr-2 -248% | HEK293 MPD ctr 2-2 inactive | TRPC4/MOR mod -37% | TRPC4/MOR inh 2 43% | TRPC6 block conf inactive | TRPC6 act confirm inactive
C[N+](C)(C)CCOC(=O)C1(c2ccccc2)CCCC1	TRPC6 inh -8.5 | TRPC4 sel inh 2 inactive | TRPC4 spec inactive | HEK293 MPD ctr 2-1 1.0% | HEK293 MPD ctr-1 inactive | TRPC6 block conf 69% | TRPC6 act confirm inactive
CCn1cc(Br)c(C(=O)NCc2ccco2)n1	TRPC6 inh -5.8 | HEK293 MPD ctr-2 inactive | HEK293 MPD ctr 2-2 inactive | TRPC4/MOR mod inactive | TRPC4/MOR inh 2 inactive | TRPC6 block conf inactive | TRPC6 act confirm inactive
CCn1c(SC(C)C(=O)Nc2nccs2)nnc1-c1ccncc1 (stereo not drawn)	none
CC(C)(C)c1ccc(NC(=O)Nc2ccc3ccccc3n2)cc1	none
O=[N+]([O-])c1cccc2c(N3CCCC3)ccnc12	TRPC6 inh -8.93 | HEK293 MPD ctr-2 -360.0% | HEK293 MPD ctr 2-2 95.0% | TRPC4/MOR mod -44.0% | TRPC4/MOR inh 2 55.5% | TRPC6 block conf 69.5% | TRPC6 act confirm inactive
